{
  "source": "ChEMBL document CHEMBL2439964",
  "about": "“Identification of a series of 1,3,4-trisubstituted pyrazoles as novel hepatitis C virus entry inhibitors” (Bioorg Med Chem Lett, 2013)",
  "key": {"[1]": {"assay": "Cytotoxicity against human HuH7 cells", "format": "cell-based, Huh-7", "method_in_brief": "(§1)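 Naïve Huh-7 cells in 384-well plates were given serially diluted compound, then infected with cell culture-derived HCV (HCVcc) at MOI 1. Live cells were analysed 72 h post-infection. EC50 came from 10-point dose-response in duplicate with quadruplicate measurements, or 5-point in duplicate for one series. CC50 came from automated per-well cell counts. SI = CC50/EC50.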"}, "Hepatitis C virus [2]": {"tested_on": "Hepatitis C virus", "assay": "Antiviral activity against HCV genotype-1 pseudoparticle expressing envelope protein E1 and E2 assessed as inhibition of pseudoparticles entry into human Huh-H1 cells after 2 days by luciferase reporter gene assay", "format": "functional, organism-based, Hepacivirus hominis", "conditions": "genotype 1, Huh-H1, 48 h"}, "[3]": {"assay": "Cytotoxicity against human Huh-H1 cells", "format": "cell-based"}, "Hepatitis C virus [4]": {"tested_on": "Hepatitis C virus", "assay": "Antiviral activity against cell culture derived HCV infected in human HuH7 cells assessed as inhibition of viral replication after 72 hrs", "format": "functional, organism-based, Hepacivirus hominis", "conditions": "Huh-7, 72 h", "method_in_brief": "as §1"}, "[5]": {"tested_on": "Vesicular stomatitis virus", "assay": "Antiviral activity against Vesicular stomatitis virus pseudoparticle expressing glycoprotein assessed as inhibition of pseudoparticles entry into human Huh-H1 cells after 2 days by luciferase reporter gene assay", "format": "functional, organism-based"}, "[6]": {"assay": "Selectivity index, ratio of CC50 for human HuH7 cells to EC50 for cell culture derived HCV", "design": "species or system Huh-7", "method_in_brief": "as §1"}},
  "note": "Active and inactive are the calls of the source. The rule behind the calls is not given here.",
  "data": [
    {"smiles": "Cc1ccccc1-c1nn(-c2ccc(F)cc2F)cc1CNCCCN(C)C", "values": [
      {"measurement": "CC50", "setting": "[1]", "value": "> 20000", "unit": "nM"},
      {"measurement": "EC50", "setting": "Hepatitis C virus [2]", "value": 6100, "unit": "nM"},
      {"measurement": "CC50", "setting": "[3]", "value": "> 25000", "unit": "nM"},
      {"measurement": "EC50", "setting": "Hepatitis C virus [4]", "value": 6700, "unit": "nM"},
      {"measurement": "inhibition", "setting": "[5]", "value": "inactive"},
      {"measurement": "Ratio CC50/EC50", "setting": "[6]", "value": ">3"}
    ]},
    {"smiles": "CCCCCNc1nc(Nc2ccc([N+](=O)[O-])cc2)nc(OCC(F)(F)F)n1", "values": [
      {"measurement": "CC50", "setting": "[3]", "value": "> 25000", "unit": "nM"},
      {"measurement": "inhibition", "setting": "[5]", "value": "inactive"}
    ]},
    {"smiles": "COc1ccc(-n2cc(CNCCN3CCN(C)CC3)c(-c3ccccc3C)n2)cc1", "values": [
      {"measurement": "CC50", "setting": "[1]", "value": "> 20000", "unit": "nM"},
      {"measurement": "EC50", "setting": "Hepatitis C virus [4]", "value": 2800, "unit": "nM"},
      {"measurement": "Ratio CC50/EC50", "setting": "[6]", "value": ">7.1"}
    ]},
    {"smiles": "CN1CCN(CCNCc2cn(-c3ccc(F)cc3F)nc2-c2ccc(Cl)cc2)CC1", "values": [
      {"measurement": "CC50", "setting": "[1]", "value": 19000, "unit": "nM"},
      {"measurement": "EC50", "setting": "Hepatitis C virus [2]", "value": 1900, "unit": "nM"},
      {"measurement": "CC50", "setting": "[3]", "value": 9100, "unit": "nM"},
      {"measurement": "EC50", "setting": "Hepatitis C virus [4]", "value": 380, "unit": "nM"},
      {"measurement": "inhibition", "setting": "[5]", "value": "inactive"},
      {"measurement": "Ratio CC50/EC50", "setting": "[6]", "value": 50}
    ]},
    {"smiles": "CN1CCN(CCNCc2cn(-c3ccc(F)cc3F)nc2-c2ccc(OC(F)(F)F)cc2)CC1", "values": [
      {"measurement": "CC50", "setting": "[1]", "value": 18000, "unit": "nM"},
      {"measurement": "EC50", "setting": "Hepatitis C virus [4]", "value": 360, "unit": "nM"},
      {"measurement": "Ratio CC50/EC50", "setting": "[6]", "value": 50}
    ]},
    {"smiles": "Cc1ccccc1-c1nn(-c2cc(F)ccc2F)cc1CNCCN1CCN(C)CC1", "values": [
      {"measurement": "CC50", "setting": "[1]", "value": "> 20000", "unit": "nM"},
      {"measurement": "EC50", "setting": "Hepatitis C virus [4]", "value": 2500, "unit": "nM"},
      {"measurement": "Ratio CC50/EC50", "setting": "[6]", "value": ">8"}
    ]},
    {"smiles": "Cc1ccccc1-c1nn(-c2ccc(Br)cc2)cc1CNCCN1CCN(C)CC1", "values": [
      {"measurement": "CC50", "setting": "[1]", "value": 9600, "unit": "nM"},
      {"measurement": "EC50", "setting": "Hepatitis C virus [4]", "value": 1200, "unit": "nM"},
      {"measurement": "Ratio CC50/EC50", "setting": "[6]", "value": 8}
    ]},
    {"smiles": "CCCN1CCC(CNCc2cn(-c3ccc([N+](=O)[O-])cc3)nc2-c2ccc(C(F)(F)F)cc2)CC1", "values": [
      {"measurement": "CC50", "setting": "[1]", "value": 2300, "unit": "nM"},
      {"measurement": "EC50", "setting": "Hepatitis C virus [4]", "value": 150, "unit": "nM"},
      {"measurement": "Ratio CC50/EC50", "setting": "[6]", "value": 15}
    ]},
    {"smiles": "CCCN1CCC(CNCc2cn(-c3ccc(C(F)(F)F)cc3)nc2-c2ccc(Cl)cc2)CC1", "values": [
      {"measurement": "CC50", "setting": "[1]", "value": 1900, "unit": "nM"},
      {"measurement": "EC50", "setting": "Hepatitis C virus [4]", "value": 290, "unit": "nM"},
      {"measurement": "Ratio CC50/EC50", "setting": "[6]", "value": 6.7}
    ]}
  ]
}
